pIC50: −log10 of the molar value.

Tested on in one data set: not listed separately
Description: Cytotoxicity against mouse J774A1 cells assessed as reduction in cell viability incubated for 48 hrs by MTT assay. The data set is classed as cell-based, J774.A1.
Conditions: not given; call rule not given here
Put shortly:
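J774A.1 macrophages, 0.2 × 10^6 per well, incubated overnight at 37 °C in 5% CO2, then exposed to compounds in DMSO for 48 h, with DMSO dilutions as controls. Viability read by MTT formazan at 600 nm. CC50 = 50% viability reduction versus medium-only cells, from probit regression; three independent experiments.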
`COc1cccc(CNC(=O)c2c([N+](=O)[O-])noc2-c2ccc(Cl)cc2Cl)c1`: the CC50 at 48 h came out at 61.1 µM.
In the case of `COC(=O)c1c([N+](=O)[O-])noc1-c1ccccc1Br`, the CC50 at 48 h came out at 34.8 µM.
As for `COc1ccc(CNC(=O)c2c([N+](=O)[O-])noc2-c2ccc(Cl)cc2Cl)cc1OC`, the CC50 at 48 h worked out at 81.8 µM.
Still for that read-out and setting: as for `COC(=O)c1c(NCCCCNc2ccnc3cc(Cl)ccc23)noc1-c1ccc(Cl)cc1Cl`, the figure is 93.5 µM.
Regarding `COC(=O)c1c(NCCCN2CCOCC2)noc1-c1ccc([N+](=O)[O-])cc1`, the CC50 at 48 h amounted to 71.8 µM.
`COc1ccc(CNC(=O)c2c([N+](=O)[O-])noc2-c2ccc([N+](=O)[O-])cc2)cc1`: the CC50 at 48 h stood at 69.6 µM.
Consider `CCCNC(=O)c1c([N+](=O)[O-])noc1-c1ccc([N+](=O)[O-])cc1`, for which the CC50 at 48 h came out at 76.2 µM.
Same read-out and setting: as for `COC(=O)c1c(NCCNc2cc(C(F)(F)F)nc3c(C(F)(F)F)cccc23)noc1-c1ccccc1F`, the figure is 80.4 µM; as for `COC(=O)c1c(NCc2ccc(OC)c(OC)c2)noc1-c1ccc(Cl)cc1Cl`, 7.58 µM.

Tested on in another data set: not listed separately
Description: Selectivity index, ratio of CC50 for mouse J774.A1 cells to IC50 for amastigote form of Leishmania donovani MHOM/IN/80/Dd8. The conditions noted are these: read-out: Ratio CC50/IC50. In kind it is toxicity. Put shortly: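 Macrophages infected at a 1:10 ratio with stationary promastigotes, then treated 72 h at 37 °C; luminescence read with Steady-Glo. IC50 values from probit analysis.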
Turning to `COc1cccc(CNC(=O)c2c([N+](=O)[O-])noc2-c2ccc(Cl)cc2Cl)c1`, the selectivity ratio turned out to be 5.41.
On the same count and under the same terms, the figure for `COC(=O)c1c([N+](=O)[O-])noc1-c1ccccc1Br` is 1.08; for `COc1ccc(CNC(=O)c2c([N+](=O)[O-])noc2-c2ccc(Cl)cc2Cl)cc1OC` it is 41.9.
For `COC(=O)c1c(NCCCCNc2ccnc3cc(Cl)ccc23)noc1-c1ccc(Cl)cc1Cl`, the selectivity ratio came out at 3.39.
With `COC(=O)c1c(NCCCN2CCOCC2)noc1-c1ccc([N+](=O)[O-])cc1`, the selectivity ratio was 15.8.
For `COc1ccc(CNC(=O)c2c([N+](=O)[O-])noc2-c2ccc([N+](=O)[O-])cc2)cc1`, the selectivity ratio amounted to 33.8.
For the compound `CCCNC(=O)c1c([N+](=O)[O-])noc1-c1ccc([N+](=O)[O-])cc1`, the selectivity ratio was found to be 3.57.
As for `COC(=O)c1c(NCCNc2cc(C(F)(F)F)nc3c(C(F)(F)F)cccc23)noc1-c1ccccc1F`, the selectivity ratio turned out to be 4.52.
Take `COC(=O)c1c(NCc2ccc(OC)c(OC)c2)noc1-c1ccc(Cl)cc1Cl`: the selectivity ratio amounted to 3.

The subject of a further data set is Leishmania donovani. Description: Antileishmanial activity against late log phase promastigote stage of Leishmania donovani MHOM/IN/80/Dd8 harboring luciferase reporter gene incubated for 72 hrs by Steady-Glo luminescence assay. In kind it is functional, organism-based.
Conditions: not given
Summed up: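 Luciferase-transfected promastigotes kept at 25 ± 1 °C in medium 199 + 10% heat-inactivated FCS + G418 (20 μg ml–1). Late-log cells (5 × 10^5 per well) grown 72 h with graded compound concentrations from DMSO, DMSO dilution controls. Aliquot mixed 1:1 with Steady-Glo, luminescence (RLU) read; % inhibition vs control. IC50 by Probit regression, three independent experiments.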
`COc1cccc(CNC(=O)c2c([N+](=O)[O-])noc2-c2ccc([N+](=O)[O-])cc2)c1`: the IC50 entry is “Not Active”.
Same read-out and setting: as for `O=C(NCc1ccccc1)c1c([N+](=O)[O-])noc1-c1ccc(Cl)cc1`, the entry is “Not Active”; as for `O=C(O)c1c([N+](=O)[O-])noc1-c1cc2c(cc1[N+](=O)[O-])OCO2`, “Not Active”.
The same measure, in the same setting: as for `O=C(Nc1ccccc1)c1c([N+](=O)[O-])noc1-c1ccc([N+](=O)[O-])cc1`, the entry is “Not Active”.
Turning to `COC(=O)c1c(NCc2ccc(OC)cc2OC)noc1-c1ccc([N+](=O)[O-])cc1`, the IC50 entry is recorded as “Not Active”.
Still for that read-out and setting: as for `O=C(NCc1cccc(Br)c1)c1c([N+](=O)[O-])noc1-c1ccc(Cl)cc1`, the entry is “Not Active”.
With `CC(C)CCNC(=O)c1c([N+](=O)[O-])noc1-c1ccc(Cl)cc1`, the IC50 entry was “Not Active”.
Regarding `CCCNC(=O)c1c([N+](=O)[O-])noc1-c1ccc(Cl)cc1`, the IC50 result is listed as “Not Active”.
Regarding `O=C(NCCN1CCOCC1)c1c([N+](=O)[O-])noc1-c1ccc(Cl)cc1`, the IC50 entry is listed as “Not Active”.
In the case of `O=C(NCc1ccccc1)c1c([N+](=O)[O-])noc1-c1ccc([N+](=O)[O-])cc1`, the IC50 result is given as “Not Active”.
As for `COC(=O)c1c(NCc2cccc(OC)c2)noc1-c1cc2c(cc1[N+](=O)[O-])OCO2`, the IC50 entry is on record as “Not Active”.
Take `COC(=O)c1c(NCc2ccc(OC)c(OC)c2)noc1-c1cc2c(cc1[N+](=O)[O-])OCO2`: the IC50 result was “Not Active”.
As for `CCN(CC)CCNc1noc(-c2cc3c(cc2[N+](=O)[O-])OCO3)c1C(=O)OC`, the IC50 result is on record as “Not Active”.
As for `COC(=O)c1c(NCc2ccc(OC)cc2OC)noc1-c1cc2c(cc1[N+](=O)[O-])OCO2`, the IC50 entry is listed as “Not Active”.
For `O=C(NCc1cccc(Cl)c1Cl)c1c([N+](=O)[O-])noc1-c1ccc([N+](=O)[O-])cc1`, the IC50 entry is on record as “Not Active”.

The same data set, now with this note: Leishmania donovani, MHOM/IN/80/Dd8, 72 h; read-out: IC50.
Turning to `COc1cccc(CNC(=O)c2c([N+](=O)[O-])noc2-c2ccc(Cl)cc2Cl)c1`, the negative-log IC50 (pIC50) was 5.52.
For the compound `COC(=O)c1c([N+](=O)[O-])noc1-c1ccccc1Br`, the pIC50 was 6.47.
`COc1ccc(CNC(=O)c2c([N+](=O)[O-])noc2-c2ccc(Cl)cc2Cl)cc1OC`: the pIC50 is 5.28.
On the same count and under the same terms, as for `COC(=O)c1c(NCCCCNc2ccnc3cc(Cl)ccc23)noc1-c1ccc(Cl)cc1Cl`, the figure is 5.23; as for `COC(=O)c1c(NCCCN2CCOCC2)noc1-c1ccc([N+](=O)[O-])cc1`, 4.47; as for `COc1ccc(CNC(=O)c2c([N+](=O)[O-])noc2-c2ccc([N+](=O)[O-])cc2)cc1`, 5.45.
Regarding `CCCNC(=O)c1c([N+](=O)[O-])noc1-c1ccc([N+](=O)[O-])cc1`, the pIC50 was 5.51.
Same read-out and setting: the figure for `COC(=O)c1c(NCCNc2cc(C(F)(F)F)nc3c(C(F)(F)F)cccc23)noc1-c1ccccc1F` is 4.36; for `COC(=O)c1c(NCc2ccc(OC)c(OC)c2)noc1-c1ccc(Cl)cc1Cl` it is 5.35.

Another data set has as its system Leishmania donovani. Description: Antileishmanial activity against Leishmania donovani MHOM/IN/80/Dd8 promastigotes harboring luciferase reporter gene infected in mouse J774 cells assessed as inhibition of amastigote growth incubated for 72 hrs by Steady-Glo luminescence assay. The data set is classed as functional, organism-based.
Conditions: not given
Put shortly: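 J774A.1 mouse macrophages (2 × 10^5 per well, RPMI-1640 + 10% FCS, 37 °C CO2) infected after 24 h with stationary-phase luciferase-transgenic promastigotes at 1:10 macrophage:parasite; compounds in complete medium for 72 h at 37 °C. Medium swapped for PBS, Steady-Glo added, luminescence read; % inhibition vs untreated control RLU. IC50 by Probit log dose/response regression, three independent experiments.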
On to `COc1cccc(CNC(=O)c2c([N+](=O)[O-])noc2-c2ccc([N+](=O)[O-])cc2)c1`, for which the IC50 result is recorded as “Not Active”.
In the case of `O=C(NCc1ccccc1)c1c([N+](=O)[O-])noc1-c1ccc(Cl)cc1`, the IC50 result is “Not Active”.
As for `O=C(O)c1c([N+](=O)[O-])noc1-c1cc2c(cc1[N+](=O)[O-])OCO2`, the IC50 entry was “Not Active”.
In the case of `O=C(Nc1ccccc1)c1c([N+](=O)[O-])noc1-c1ccc([N+](=O)[O-])cc1`, the IC50 result was “Not Active”.
Consider `COC(=O)c1c(NCc2ccc(OC)cc2OC)noc1-c1ccc([N+](=O)[O-])cc1`, for which the IC50 result is “Not Active”.
Consider `O=C(NCc1cccc(Br)c1)c1c([N+](=O)[O-])noc1-c1ccc(Cl)cc1`, for which the IC50 entry was “Not Active”.
For the compound `CC(C)CCNC(=O)c1c([N+](=O)[O-])noc1-c1ccc(Cl)cc1`, the IC50 entry is recorded as “Not Active”.
On to `CCCNC(=O)c1c([N+](=O)[O-])noc1-c1ccc(Cl)cc1`, for which the IC50 result is “Not Active”.
`O=C(NCCN1CCOCC1)c1c([N+](=O)[O-])noc1-c1ccc(Cl)cc1`: the IC50 result is recorded as “Not Active”.
Consider `O=C(NCc1ccccc1)c1c([N+](=O)[O-])noc1-c1ccc([N+](=O)[O-])cc1`, for which the IC50 result is listed as “Not Active”.
Still for that read-out and setting: as for `COC(=O)c1c(NCc2cccc(OC)c2)noc1-c1cc2c(cc1[N+](=O)[O-])OCO2`, the entry is “Not Active”; as for `COC(=O)c1c(NCc2ccc(OC)c(OC)c2)noc1-c1cc2c(cc1[N+](=O)[O-])OCO2`, “Not Active”.
As to `CCN(CC)CCNc1noc(-c2cc3c(cc2[N+](=O)[O-])OCO3)c1C(=O)OC`, the IC50 entry is “Not Active”.
For the compound `COC(=O)c1c(NCc2ccc(OC)cc2OC)noc1-c1cc2c(cc1[N+](=O)[O-])OCO2`, the IC50 result was “Not Active”.
For `O=C(NCc1cccc(Cl)c1Cl)c1c([N+](=O)[O-])noc1-c1ccc([N+](=O)[O-])cc1`, the IC50 result is “Not Active”.

Still in this data set, the particulars now being: Leishmania donovani, MHOM/IN/80/Dd8, J774, 72 h; read-out: IC50.
On to `COc1cccc(CNC(=O)c2c([N+](=O)[O-])noc2-c2ccc(Cl)cc2Cl)c1`, for which the pIC50 was 4.95.
Same read-out and setting: as for `COC(=O)c1c([N+](=O)[O-])noc1-c1ccccc1Br`, the figure is 4.49.
For the compound `COc1ccc(CNC(=O)c2c([N+](=O)[O-])noc2-c2ccc(Cl)cc2Cl)cc1OC`, the pIC50 is 5.71.
Take `COC(=O)c1c(NCCCCNc2ccnc3cc(Cl)ccc23)noc1-c1ccc(Cl)cc1Cl`: the pIC50 is 4.56.
With `COC(=O)c1c(NCCCN2CCOCC2)noc1-c1ccc([N+](=O)[O-])cc1`, the pIC50 is 5.34.
`COc1ccc(CNC(=O)c2c([N+](=O)[O-])noc2-c2ccc([N+](=O)[O-])cc2)cc1`: the pIC50 is 5.69.
Regarding `CCCNC(=O)c1c([N+](=O)[O-])noc1-c1ccc([N+](=O)[O-])cc1`, the pIC50 is 4.67.
As to `COC(=O)c1c(NCCNc2cc(C(F)(F)F)nc3c(C(F)(F)F)cccc23)noc1-c1ccccc1F`, the pIC50 is 4.75.
Regarding `COC(=O)c1c(NCc2ccc(OC)c(OC)c2)noc1-c1ccc(Cl)cc1Cl`, the negative-log IC50 (pIC50) was 5.63.

Source of the values: ChEMBL document CHEMBL4699419, “Antileishmanial assessment of isoxazole derivatives against L. donovani” (RSC Med Chem, 2020).
